Assay results published in ChEMBL document CHEMBL4257552, “2-Aminobenzimidazoles as antibiofilm agents against Salmonella enterica serovar Typhimurium” (Medchemcomm, 2018).

Tested on: Galleria mellonella
Assay: Toxicity in Galleria mellonella at 400 mg/kg
Type: organism-based
Details: in vivo

SMILES	Activity
Cl.Nc1nc2cc(NC(=O)c3cc(Cl)cc(Cl)c3)ccc2n1CCCc1ccccc1	Non-Toxic
Cl.Nc1nc2cc(NC(=O)c3ccc(Cl)c(Cl)c3)ccc2n1CCCc1ccccc1	Non-Toxic

Tested on: Salmonella typhimurium
Assay: Antibiofilm activity against Salmonella typhimurium ATCC 14028 after 24 hrs by crystal violet staining based assay
Type: functional, organism-based, Salmonella enterica subsp. enterica serovar Typhimurium
Details: Salmonella enterica, ATCC 14028, 24 h
Outline: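 S. Typhimurium ATCC 14028 overnight TSB culture subcultured to OD600 0.08 in 1:20 TSB:water, compound added at set concentrations, static incubation in PVC 96-well plates 24 h at 30 °C. IC50 from dose-response curves.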

IC50	SMILES
20 to 40 µM	CCCCCc1ccc(C(=O)Nc2ccc3c(c2)nc(N)n3C)cc1
20 to 40 µM	CCCCCc1ccc(C(=O)Nc2ccc3c(c2)nc(N)n3C(C)C)cc1
15 to 20 µM	CCCCCc1ccc(C(=O)Nc2ccc3c(c2)nc(N)n3CCCC)cc1
10.8 µM	CCCCCCn1c(N)nc2cc(NC(=O)c3ccc(CCCCC)cc3)ccc21
6.66 µM	CCCCCCCCn1c(N)nc2cc(NC(=O)c3ccc(CCCCC)cc3)ccc21
20 to 40 µM	CCCCCCCCCCCCn1c(N)nc2cc(NC(=O)c3ccc(CCCCC)cc3)ccc21
15 to 20 µM	CCCCCc1ccc(C(=O)Nc2ccc3c(c2)nc(N)n3C2CCCC2)cc1
10 to 15 µM	CCCCCc1ccc(C(=O)Nc2ccc3c(c2)nc(N)n3CCc2c[nH]c3ccccc23)cc1
13.1 µM	CCCCCc1ccc(C(=O)Nc2ccc3c(c2)nc(N)n3CCCc2ccccc2)cc1
9.59 µM	CCCCCc1ccc(C(=O)Nc2ccc3c(c2)nc(N)n3CCCCc2ccccc2)cc1
10 to 15 µM	CCCCCCn1c(N)nc2ccc(NC(=O)c3ccc(CCCCC)cc3)cc21
20 to 40 µM	CCCCCc1ccc(C(=O)Nc2ccc3c(c2)nc(N)n3CCc2cnc[nH]2)cc1
10 to 15 µM	Cl.Nc1nc2cc(NC(=O)c3cc(Cl)cc(Cl)c3)ccc2n1CCCc1ccccc1
15 to 20 µM	CCCCCCc1ccc(C(=O)Nc2ccc3c(c2)nc(N)n3CCCc2ccccc2)cc1
7.69 µM	Cl.Nc1nc2cc(NC(=O)Nc3ccc(Cl)c(Cl)c3)ccc2n1CCCc1ccccc1
20 to 40 µM	CCc1ccc(C(=O)Nc2ccc3c(c2)nc(N)n3CCCc2ccccc2)cc1
15 to 20 µM	CCCCOc1ccc(C(=O)Nc2ccc3c(c2)nc(N)n3CCCc2ccccc2)cc1
15 to 20 µM	CCCCCCCc1ccc(C(=O)Nc2ccc3c(c2)nc(N)n3CCCc2ccccc2)cc1
6.3 µM	Cl.Nc1nc2cc(NC(=O)c3ccc(Cl)c(Cl)c3)ccc2n1CCCc1ccccc1
5.22 µM	CCCCCOc1ccc(C(=O)Nc2ccc3c(c2)nc(N)n3CCCc2ccccc2)cc1.Cl
> 40 µM	CCCCCCCC(=O)Nc1ccc2c(c1)nc(N)n2CCCc1ccccc1

IC50	SMILES
20 to 40 µM	CCCCCCCCCCn1c(N)nc2cc(NC(=O)c3ccc(CCCCC)cc3)ccc21
20 to 40 µM	CCCCCc1ccc(C(=O)Nc2ccc3nc(N)n(C)c3c2)cc1
10 to 15 µM	CCCCCCCCCC(=O)Nc1ccc2c(c1)nc(N)n2CCCc1ccccc1
15 to 20 µM	CCCc1ccc(C(=O)Nc2ccc3c(c2)nc(N)n3CCCc2ccccc2)cc1
20 to 40 µM	CCCCCc1ccc(C(=O)Nc2ccc3nc(N)n(CC)c3c2)cc1
> 50 µM	CCCCCCCCCCCC(=O)Nc1ccc2c(c1)nc(N)n2CCCc1ccccc1
10 to 15 µM	CCCCCc1ccc(C(=O)Nc2ccc3c(c2)nc(N)n3CC(C)C)cc1
10 to 15 µM	CCCCCc1ccc(C(=O)Nc2ccc3nc(N)n(CCCC)c3c2)cc1
20 to 40 µM	CCCCCCC(=O)Nc1ccc2c(c1)nc(N)n2CCCc1ccccc1
10 to 15 µM	CCCCc1ccc(C(=O)Nc2ccc3c(c2)nc(N)n3CCCc2ccccc2)cc1
10 to 15 µM	CCCCCCCCCCC(=O)Nc1ccc2c(c1)nc(N)n2CCCc1ccccc1
12.6 µM	Nc1nc2cc(C(=O)Nc3ccc(Cl)c(Cl)c3)ccc2n1CCCc1ccccc1
5.38 µM	Nc1nc2cc(NC(=O)c3ccc(Br)c(Br)c3)ccc2n1CCCc1ccccc1
> 50 µM	CCCCCCCCc1ccc(C(=O)Nc2ccc3c(c2)nc(N)n3CCCc2ccccc2)cc1
15 to 20 µM	CCCCCc1ccc(C(=O)Nc2ccc3c(c2)nc(N)n3C2CCCCC2)cc1
10 to 15 µM	CCCOc1ccc(C(=O)Nc2ccc3c(c2)nc(N)n3CCCc2ccccc2)cc1
15 to 20 µM	CCCCCCCCC(=O)Nc1ccc2c(c1)nc(N)n2CCCc1ccccc1
5.58 µM	Nc1nc2cc(NC(=O)c3cc(Br)cc(Br)c3)ccc2n1CCCc1ccccc1
20 to 40 µM	CCCCCc1ccc(C(=O)Nc2ccc3nc(N)n(C(C)C)c3c2)cc1
> 50 µM	CCCCCCCCCCCCCC(=O)Nc1ccc2c(c1)nc(N)n2CCCc1ccccc1
20 to 40 µM	CCCCCc1ccc(C(=O)Nc2ccc3[nH]c(N)nc3c2)cc1

Tested on: Salmonella typhimurium
Assay: Inhibition of planktonic growth of Salmonella typhimurium ATCC 14028 after 2 to 24 hrs
Type: organism-based
Details: salmonella enterica subsp. enterica serovar typhimurium
Outline: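 Overnight TSB culture diluted into fresh 1:20 TSB (OD600 0.08), 3 mL tubes with compound or untreated control, shaken at 30 °C. Samples at 2, 4, 6, 8 and 24 h serially diluted in 1:20 TSB, plated on nutrient agar, incubated overnight at 37 °C, and colonies counted.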

SMILES	Activity	growth inhibition (GI)
Cl.Nc1nc2cc(NC(=O)Nc3ccc(Cl)c(Cl)c3)ccc2n1CCCc1ccccc1	Non-Toxic	
CCCCCOc1ccc(C(=O)Nc2ccc3c(c2)nc(N)n3CCCc2ccccc2)cc1.Cl		Non-Toxic
